# Assay results taken from the RNAGym collection of RNA variant scans (doi:10.1038/s41586-018-0170-7).
# B1: tRNA (parent)
# chain: GUUCCGUUGGCGUAAUGGUAACGCGUCUCCCUCCUAAGGAGAAGACUGCGGGUUCGAGUCCCGUACGGAACG
# Variants of: B1
# Test: yeast fitness, log relative to wild type (ln ratio); higher = fitter; tRNA-Arg(CCU), competitive growth, 37 C, 1 M NaCl
# Method in brief: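 Fitness is the natural log of a genotype's generation count divided by that of the wild type. A combinatorial library of tRNA-Arg(CCU) variants sat on a HIS3 centromeric plasmid in BY4742 lacking the chromosomal gene, from two independent transformations. Pools grew 4 generations in SC-HIS at 30 °C, then ~6.5 generations (~26.5 h) in SC-HIS 1M NaCl at 37 °C, with three outputs per input. Generations came from OD-scaled log2 output/input frequency, inverse-variance weighted across replicates, with variants counted by 125 bp paired-end Illumina sequencing.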
row,Variant,yeast fitness (ln)
1,G1A U2G G6A C27U C46U A69G A70G,-0.226
2,G1A U2G G6A C27U C46U A69G A70U,-0.233
3,G1A U2G G6U C27U A43C C66U A70G C71U,-0.346
4,G1A U2G G6A C27U C66U A70G C71U,-0.309
5,G1A U2G G6U C27U A43C C46U C66A A70G C71U,-0.369
6,G1A U2G G6U A43C A70U C71U,-0.41
7,G1A U2G G6A A43C C46U A69G A70G C71U,-0.303
8,G1A U2G G6A C27U C46U C66U A69G A70U,-0.219
9,G1A U2G G6A C27U C46U C66U A69G A70G,-0.272
10,G1A U2G G6A C46U A69G A70G,-0.251
11,G1A U2G G6A C46U A69G A70U,-0.165
12,G1A U2G G6A A69G A70G C71U,-0.298
13,G1A U2G G6A A43C A69G A70G,-0.238
14,G1A U2G G6U C27U C46U A69G A70G C71U,-0.35
15,G1A U2G G6A C27U A43C C46U A70U,-0.215
16,G1A U2G G6A C27U A43C C46U A70G,-0.224
17,G1A U2G G6A C27U A43C C46U C66U A70G C71U,-0.286
18,G1A U2G G6A A43C C66A A69G A70G C71U,-0.253
19,G1A U2G G6U C27U A43C C46U C66A A69G A70U C71U,-0.431
20,G1A U2G G6U A43C A69G A70U C71U,-0.428
21,G1A U2G G6U C27U A43C C46U C66A C71U,-0.41

row,Variant,yeast fitness (ln)
1,G1A U2G G6U A43C C46U C66U C71U,-0.371
2,G1A U2G G6A C27U A43C A69G C71U,-0.673
3,G1A U2G G6A C27U C46U C66U A70U C71U,-0.0596
4,G1A U2G G6A C66A A70U,-0.0697
5,G1A U2G G6A A43C C46U C66U A70U C71U,-0.086
6,G1A U2G G6U A43C C46U A69G C71U,-0.393
7,G1A U2G G6A A43C C46U C66U C71U,-0.177
8,G1A U2G G6A C27U C66U A69G A70G C71U,-0.402
9,G1A U2G G6U C27U A70G C71U,-0.326
10,G1A U2G G6A A43C C46U A69G A70G,-0.292
11,G1A U2G G6A A43C C46U A69G A70U,-0.0779
12,G1A U2G G6U C27U A43C A69G A70G C71U,-0.449
13,G1A U2G G6U C27U C46U A69G C71U,-0.26
14,G1A U2G G6U C27U A43C C46U C66A A70U,-0.309
15,G1A U2G G6A C66U A69G A70G,-0.282
16,G1A U2G G6A C66U A69G A70U,-0.334
17,G1A U2G G6A C27U A70G C71U,-0.336
18,G1A U2G G6A C46U A70U,-0.143
19,G1A U2G G6A C46U A70G,-0.176
20,G1A U2G G6U C27U A43C C46U C66U A70U C71U,-0.647
21,G1A U2G G6U A70U C71U,-0.22

row,Variant,yeast fitness (ln)
1,G1A U2G G6A C27U C46U C66A A70U C71U,-0.249
2,G1A U2G G6U C27U A43C C46U C66U A69G A70U,-0.451
3,G1A U2G G6U C27U A43C C46U C66U A69G A70G,-0.476
4,G1A U2G G6A A43C C66A A70U,-0.216
5,G1A U2G G6A A43C C46U,-0.111
6,G1A U2G G6A A43C A70U C71U,-0.309
7,G1A U2G G6A C27U A69G A70U C71U,-0.526
8,G1A U2G G6A A43C C46U A69G A70U C71U,-0.262
9,G1A U2G G6U C27U A43C C66U C71U,-0.518
10,G1A U2G G6A A43C C46U C66A A70G,-0.26
11,G1A U2G G6A A43C C46U C66A A70U,-0.191
12,G1A U2G G6U C27U A43C C46U C66U A69G C71U,-0.4
13,G1A U2G G6U A43C C46U C66U A69G A70U,-0.299
14,G1A U2G G6U A43C C46U C66U A69G A70G,-0.365
15,G1A U2G G6A A43C C66U A70U,-0.434
16,G1A U2G G6A A43C C66U A69G A70U,-0.45
17,G1A U2G C66U A70U C71U,-0.486
18,G1A U2G G6A C27U A43C C66A A70U,-0.249
19,G1A U2G G6A A43C C46U A70G,-0.163
20,G1A U2G G6A A43C C46U A70U,-0.165
21,G1A U2G G6A C27U A43C C46U C66U A70U C71U,-0.645

row,Variant,yeast fitness (ln)
1,G1A U2G G6U A43C C46U A70G C71U,-0.338
2,G1A U2G G6A A43C C46U C66U,-0.23
3,G1A U2G G6A C27U A43C C66U A70G,-0.337
4,G1A U2G G6A C27U A43C C66U A70U,-0.236
5,G1A U2G G6A C27U A69G A70U,-0.256
6,G1A U2G G6A C27U A69G A70G,-0.428
7,G1A U2G G6U C27U A43C C46U C66U A69G A70G C71U,-0.475
8,G1A U2G G6A C27U A70U C71U,-0.264
9,G1A U2G G6A A43C A69G A70G C71U,-0.29
10,G1A U2G G6A C27U C46U C71U,-0.182
11,G1A U2G G6A C46U C66U A69G C71U,-0.253
12,G1A U2G G6U A43C C66U A69G C71U,-0.437
13,G1A U2G G6A A69G A70U C71U,-0.331
14,G1A U2G G6U A43C C46U C66A,-0.364
15,G1A U2G G6U A43C C46U C66U,-0.271
16,G1A U2G G6U C27U A43C C46U C66A A69G A70G C71U,-0.337
17,G1A U2G G6A C27U C46U,-0.154
18,G1A U2G G6A C27U C66U,-0.221
19,G1A U2G G6A A43C C46U A70G C71U,-0.202
20,G1A U2G G6U A43C C46U A69G A70U C71U,-0.398
